Compound activity (PubChem BioAssay)
NRP1-CendR mod: alters CendR peptide binding to human NRP-1 | O14786 | FAM-RPARPAR peptide binding to NRP-1, fluorescence polarization | inhibition, % at 25 µM | 0.85% of 360,000 active;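 active means inhibition or corrected inhibition above about 18%, plus a signal ratio from 0.5 to 1.5, limit read from the data, passing the limit was not always enough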
ADAM17 inh: inhibits human ADAM17; inhibition, % at 6.95 µM; recombinant ADAM17, EDANS/DABCYL FRET peptide cleavage; 0.83% of 370,000 active;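 active means inhibition above the mean of compounds lying between control limits plus 3 SD, set per campaign, cut at about 8.5% in these data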;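 further: 0% = DMSO-only wells as the low control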
FAS TE block: FAS thioesterase (human) inhibition | P49327 | recombinant FAS-TE, OMFH fluorogenic substrate, fluorescence endpoint | inhibition, % at 15 µM | 0.67% of 360,000 active | AID 602261;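 active means compounds whose normalised, plate-corrected inhibition of enzyme fluorescence in the single-dose primary screen is 50% or more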;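 further: 0% = DMSO with enzyme and 100% = substrate without enzyme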
Target sequence (P49327 whole entry, looked up): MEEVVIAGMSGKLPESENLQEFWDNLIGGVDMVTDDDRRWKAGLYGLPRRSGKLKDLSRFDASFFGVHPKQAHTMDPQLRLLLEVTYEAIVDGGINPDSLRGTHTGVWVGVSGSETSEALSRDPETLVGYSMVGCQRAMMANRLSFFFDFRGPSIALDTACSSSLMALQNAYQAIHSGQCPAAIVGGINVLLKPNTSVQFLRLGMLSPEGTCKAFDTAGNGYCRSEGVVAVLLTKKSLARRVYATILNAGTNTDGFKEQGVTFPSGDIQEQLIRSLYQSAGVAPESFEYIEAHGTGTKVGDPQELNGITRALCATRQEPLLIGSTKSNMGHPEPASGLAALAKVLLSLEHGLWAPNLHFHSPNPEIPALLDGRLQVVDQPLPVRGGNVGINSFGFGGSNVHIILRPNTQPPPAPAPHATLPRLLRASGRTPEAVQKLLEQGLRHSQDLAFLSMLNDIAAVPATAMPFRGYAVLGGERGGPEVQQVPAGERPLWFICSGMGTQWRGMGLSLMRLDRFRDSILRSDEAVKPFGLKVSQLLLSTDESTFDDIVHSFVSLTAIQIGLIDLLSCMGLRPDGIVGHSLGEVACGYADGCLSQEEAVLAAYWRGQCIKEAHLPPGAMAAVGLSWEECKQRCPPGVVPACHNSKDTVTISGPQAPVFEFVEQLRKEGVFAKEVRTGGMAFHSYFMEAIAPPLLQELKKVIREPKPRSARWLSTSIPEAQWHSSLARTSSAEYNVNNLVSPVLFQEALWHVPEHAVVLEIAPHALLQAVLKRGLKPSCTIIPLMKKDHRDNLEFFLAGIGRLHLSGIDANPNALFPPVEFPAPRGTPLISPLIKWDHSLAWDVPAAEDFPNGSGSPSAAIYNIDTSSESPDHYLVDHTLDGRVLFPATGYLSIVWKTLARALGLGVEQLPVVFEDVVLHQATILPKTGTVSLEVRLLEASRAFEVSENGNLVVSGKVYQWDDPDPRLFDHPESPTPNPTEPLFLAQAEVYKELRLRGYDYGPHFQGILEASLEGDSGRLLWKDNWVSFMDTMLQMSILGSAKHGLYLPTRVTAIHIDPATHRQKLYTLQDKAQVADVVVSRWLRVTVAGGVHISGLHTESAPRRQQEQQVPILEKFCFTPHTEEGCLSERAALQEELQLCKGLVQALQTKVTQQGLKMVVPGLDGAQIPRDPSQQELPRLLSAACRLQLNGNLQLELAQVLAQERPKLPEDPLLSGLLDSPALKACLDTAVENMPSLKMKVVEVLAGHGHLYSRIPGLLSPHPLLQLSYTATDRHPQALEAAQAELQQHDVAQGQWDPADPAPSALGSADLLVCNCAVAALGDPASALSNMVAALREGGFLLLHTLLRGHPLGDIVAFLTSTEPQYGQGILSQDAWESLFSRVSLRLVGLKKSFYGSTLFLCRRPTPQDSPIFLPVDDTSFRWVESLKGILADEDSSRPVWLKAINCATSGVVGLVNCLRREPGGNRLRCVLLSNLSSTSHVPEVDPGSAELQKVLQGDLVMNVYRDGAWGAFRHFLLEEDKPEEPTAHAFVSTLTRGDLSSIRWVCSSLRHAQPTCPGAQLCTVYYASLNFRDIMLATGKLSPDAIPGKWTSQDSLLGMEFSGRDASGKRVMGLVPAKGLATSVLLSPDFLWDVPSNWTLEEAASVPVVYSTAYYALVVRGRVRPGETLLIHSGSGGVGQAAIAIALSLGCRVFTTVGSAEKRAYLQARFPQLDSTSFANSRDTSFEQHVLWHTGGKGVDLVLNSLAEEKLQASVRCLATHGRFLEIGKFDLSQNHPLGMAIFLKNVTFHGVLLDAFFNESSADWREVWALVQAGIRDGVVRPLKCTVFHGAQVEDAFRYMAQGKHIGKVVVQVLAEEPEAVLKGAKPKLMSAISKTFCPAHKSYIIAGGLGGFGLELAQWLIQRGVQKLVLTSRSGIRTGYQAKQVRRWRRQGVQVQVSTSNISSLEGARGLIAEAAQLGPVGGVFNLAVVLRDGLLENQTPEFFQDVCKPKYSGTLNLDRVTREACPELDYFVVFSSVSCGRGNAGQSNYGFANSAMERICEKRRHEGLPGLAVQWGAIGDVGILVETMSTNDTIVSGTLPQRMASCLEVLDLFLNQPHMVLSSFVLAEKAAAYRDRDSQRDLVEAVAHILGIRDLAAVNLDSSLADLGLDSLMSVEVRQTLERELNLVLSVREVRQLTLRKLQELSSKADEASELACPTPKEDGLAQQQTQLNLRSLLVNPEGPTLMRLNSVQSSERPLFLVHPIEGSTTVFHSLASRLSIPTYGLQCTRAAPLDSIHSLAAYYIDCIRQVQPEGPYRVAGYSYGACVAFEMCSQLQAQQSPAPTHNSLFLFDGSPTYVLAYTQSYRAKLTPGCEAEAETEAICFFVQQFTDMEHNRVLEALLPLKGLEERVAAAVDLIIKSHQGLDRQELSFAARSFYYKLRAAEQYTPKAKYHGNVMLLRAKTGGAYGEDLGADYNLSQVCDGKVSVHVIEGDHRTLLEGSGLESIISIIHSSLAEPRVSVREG
CaV13 ICDI inh: Primary screen for inhibitors of IQ motif and Ca2+-dependent inactivation inhibitor domain binding in CACNA1D, Förster resonance energy transfer in living cells, … | HEK cells, CFP/YFP FRET ICDI-IQ, plate reader, 10 min; percent FRET-ratio fall versus neutral wells | inhibition, % at 12.3 µM | 0.098% of 340,000 active | AID 743397;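 active means mean replicate inhibition of at least 30% and at least 1% of replicates passing that level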;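 further: 0% = median of the neutral control wells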
ADAM10 inh: inhibits human ADAM10; O14672; inhibition, % at 7 µM; recombinant ADAM10, EDANS/DABCYL FRET peptide cleavage, 3 h; 0.62% of 370,000 active;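 active means inhibition above a per-campaign cutoff equal to the mean of compounds falling between control-based bounds plus 3 SD, cut at about 20% in these data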;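 further: 0% = DMSO wells while the 100% control is not disclosed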
Arrestin-AP2 inh: human beta-arrestin and AP2 interaction inhibition; FITC-arrestin peptide / GST-AP2 beads, flow cytometry; AP2 beta2 appendage carries R879A mutation; inhibition, % at 10 µM; 0.31% of 340,000 active; AID 504490;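 active means inhibition above a set limit, near 3 SD of compounds lacking own fluorescence, cut at about 54% in these data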;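 further: plate controls were DMSO wells for no effect and 5 µM unlabelled arrestin peptide for full effect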
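test system = AP2 appendage R879A on GSH beads | buffer or medium = PBS plus Tween 20 (0.05%) and BSA (0.1%) | incubation = 12 min plus 1 h, RT | detection = bead flow cytometry, FITC channel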
ADAM10 confirm: human ADAM10 inhibition, confirmation. shares compounds with ADAM10 inh. ADAM10 QFRET peptide cleavage, EDANS fluorescence. inhibition, % at 6.95 µM. 1% of 2,100 active. AID 743208;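 active means inhibition above about 20% chosen separately for each screening run, limit read from the data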;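 further: 0% = DMSO wells and 100% = marimastat wells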
ADAM17 counter: counter-screen for ADAM10 exosite inhibitors: inhibitors of human ADAM17; shares compounds with ADAM10 inh; ADAM17 QFRET peptide cleavage, EDANS fluorescence; inhibition, % at 6.95 µM; 0.5% of 2,100 active; AID 743214;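 active means mean triplicate inhibition above the solvent-only control wells' mean plus 3 SD, cut at about 12% in these data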;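 further: 0% = DMSO wells and 100% = marimastat wells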
ADAM10 counter: inhibits human ADAM10 in ADAM17 exosite counter-screen. shares compounds with ADAM17 inh. recombinant ADAM10, EDANS/DABCYL FRET peptide cleavage, 3 h. inhibition, % at 6.95 µM. 47% of 2,900 active. AID 743256;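 active means mean inhibition over the triplicate runs exceeds the activity threshold set in the earlier primary screen, cut at about 20% in these data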;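 further: 0% = DMSO wells and 100% = marimastat wells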
ADAM17 confirm: confirmation of inhibitors of human ADAM17. shares compounds with ADAM17 inh. recombinant ADAM17, EDANS/DABCYL QFRET peptide cleavage. inhibition, % at 6.95 µM. 65% of 2,900 active;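 active means mean inhibition across replicates above the hit cutoff set in the primary screen, cut at about 8.5% in these data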;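 further: 0% = DMSO wells and 100% = marimastat wells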
Starred values were filed as active, the others as inactive; . = not tested or not shown; ! = not active in a repeat. An excerpt weighted towards active compounds, which were near 2.9% of everything screened.

SMILES	NRP1-CendR mod	ADAM17 inh	FAS TE block	CaV13 ICDI inh	ADAM10 inh	Arrestin-AP2 inh	ADAM10 confirm	ADAM17 counter	ADAM10 counter	ADAM17 confirm
COc1cccc(/C=N/NC(=O)CSc2ccccc2C)c1O	2	-2	6	-3	-4	-3	.	.	.	.
CC1CCN(c2ccc(C(=O)NCc3ccco3)cc2[N+](=O)[O-])CC1	-5	9.0*	12	-13	23*	16	1	1	8	7
O=C(COc1ccc(Cl)cc1)Nc1ccccc1Cl	2	-2	11	-21	5	14	.	.	.	.
CCOC(=O)C1=C(COC(=O)c2ccc(OC)c(S(=O)(=O)N3CCOCC3)c2)NC(=O)NC1C (centres undefined)	-6	-6	-7	-16	-5	-1	.	.	.	.
COC(=O)[C@]1(C)CCC[C@@]2(C)C3CC[C@@]4(C)C[C@]3(CCC21)CC(=O)N4C (some centres undefined)	13	0	-4	-3	7	1	.	.	.	.
CCCCNC(=O)C[C@H]1C[C@@]2(C(=O)OC)C(=C[C@H](C(C)(C)C)O[C@@H]2C)N(Cc2cccc3ccccc23)C1=O	.	15*	.	.	29*	.	6	2	26*	17*
CCOC(=O)N1CCC(n2c(SCC(=O)NCc3ccccc3)nc3ccccc3c2=O)CC1	-6	-4	3	-4	-2	4	.	.	.	.
COc1ccc([C@@H]2[C@@H]3C(=O)N(C(C)(C)C)C(=O)[C@@H]3[C@]3(CC(C)C)C(=O)N(c4ccccc4)C(=O)N23)cc1	18	-2	12	7	0	37	.	.	.	.
O=S(=O)(Nc1ccc(C(O)(C(F)(F)F)C(F)(F)F)cc1)c1cccc2cccnc12	-2	10*	13	-5	27*	.	-2	0	20*	14*
CCC(=O)c1ccc(OCC(=O)OCC(=O)Nc2ccc(C)c(S(=O)(=O)N3CCCCC3)c2)cc1	-7	1	1	-2	-2	19	.	.	.	.
O=C(N[C@@H](Cc1ccccc1)C(=O)N1CCC2CCN(S(=O)(=O)c3ccccc3)CC21)[C@@H]1CCCN1 (some centres undefined)	.	-6	.	.	-7	.	.	.	.	.
COC(=O)[C@@]1(Cc2ccc(F)cc2)[C@H]2c3cc(C(=O)N4CCCC4)n(CCF)c3C[C@H]2CN1C(=O)c1ccccc1	8	-3	8	-9	-16	.	.	.	.	.
Cc1ccc(NC(=O)c2cc(NC(=O)/C=C\C(=O)O)ccc2N2CCCCC2)cc1	-15	19*	8	-2	24*	27	9	2	-10	1
CCCS(=O)(=O)NC(=O)C1(C)CCN(C(=O)c2ccc(OC)c(F)c2)C1 (centres undefined)	-1	.	-10	.	.	.	.	.	.	.
Cc1nn(Cc2c(F)c(F)c(F)c(F)c2F)c(C)c1NC(=O)c1ccc(COc2ccc(Cl)cc2Cl)o1	3	11*	39	-5	25*	4	5	2	45*	19*
CC(C)C[C@H]1CN(CCCC[C@H]2CNC(=O)C(=O)N2Cc2ccccc2)C(=O)C(=O)N1CCC1CCCCC1	0	-1	0	-3	1	.	.	.	.	.
Oc1ccc(C[C@H]2CN([C@@H](Cc3cccc(O)c3)CN3CCC[C@@H]3CN3C(=S)NC[C@@H]3Cc3ccccc3)C(=S)N2CC2CCCCC2)cc1	-4	14*	-81	-8	31*	.	9	3	49*	23*
Cc1[nH]c2ccccc2c1CC(=O)Nc1ccc(Nc2ccccc2)cc1	.	5	.	-2	6	.	.	.	.	.
CCCCN(C)C(=O)c1cn(C(C)c2ccccc2)nn1 (centres undefined)	.	-3	.	.	-7	.	.	.	.	.
CCC(C(=O)OCC(=O)Nc1cc(Cl)cc(Cl)c1)c1ccccc1 (centres undefined)	8	19*	40	-5	42*	-7	10	4	23*	12*
CC1CCN(C(=O)COC(=O)COc2ccccc2C#N)CC1	1	-4	-8	-16	-13	36	.	.	.	.
O=C(C(=O)N1CCC(Cc2ccccc2)CC1)c1ccccc1Br	2	3	.	-6	4	.	.	.	.	.
Cn1cc(C(=O)N/N=C/c2ccc3c(c2)OCO3)c2ccccc21	-2	-3	6	5	-11	-8	.	.	.	.
O=C(Nc1nc(-c2ccc(S(=O)(=O)N3CCOCC3)cc2)cs1)c1ccccc1	0	11*!	22	-5	21*!	-2	10	5	0	7
Cc1nc(SCC(=O)N(C)c2ccccc2)[nH]c(=O)c1C	.	-2	.	.	-1	.	.	.	.	.
SMILES	NRP1-CendR mod	ADAM17 inh	FAS TE block	CaV13 ICDI inh	ADAM10 inh	Arrestin-AP2 inh	ADAM10 confirm	ADAM17 counter	ADAM10 counter	ADAM17 confirm
COc1ccc(N2CCC(CNC(=S)Nc3cccc(OC)c3)C2)cc1 (centres undefined)	.	8.8*	.	-4	20*	.	3	1	11	11*
C=CCO[C@H]1CN(C(=O)OC)[C@@H](c2ccccc2Br)C[C@H]1OCC=C	.	-6	.	-4	-10	.	.	.	.	.
Cc1cc(C)n2nc(SCc3cccc(F)c3)nc2n1	0	-2	-1	-18	-4	8	.	.	.	.
O=C1C=C(/C=C/C2C=CC=CC2)C[C@@H](c2ccc(Cl)cc2)C1 (some centres undefined)	16	13*	33	3	27*	-1	6	1	-3	6
CC(=O)Nc1ccc(NC(=O)CCCc2c[nH]c3ccccc23)cc1	10	-2	-4	-2	-3	11	.	.	.	.
CN(C)S(=O)(=O)c1ccc(Cl)c(NC(=O)COC(=O)CN2C(=O)NC(C)(C)C2=O)c1	-22	-1	-12	-4	-6	30	.	.	.	.
O=C(COc1ncnc2c1cnn2-c1ccccc1)Nc1ccc(S(=O)(=O)N2CCCCC2)cc1	-2	9.8*	21	-6	21*	9	2	1	33*	17*
CCOc1ccccc1NC(=O)COC(=O)C(CC)c1ccccc1 (centres undefined)	8	11*	27	1	22*	-3	2	0	16	5
CCCCc1ccc(NC(=O)CN(C)CC(=O)Nc2ccccc2Cl)cc1	8	16*	19	-1	34*	-8	2	1	20*	9.6*
